Published values gathered from unrelated publications.
Protocols differ between the studies behind these lines.
MRGPRX2: Mas-related G-protein coupled receptor member X2 (MRGPRX2, Homo sapiens, UniProt Q96LB1)
CYP17A1: Steroid 17-alpha-hydroxylase/17,20 lyase (CYP17A1, Homo sapiens, UniProt P05093)

COC(=O)Nc1nc2cc(C(=O)c3ccc(F)cc3)ccc2[nH]1 — IC50 (Vascular endothelial growth factor receptor 2 (KDR, Homo sapiens, UniProt P35968); enzyme activity, inhibitor, TR-FRET): 470 nM
NC(=O)[C@@H]1CCCN1C(=O)[C@H](CCC(=O)O)NC(=O)[C@@H]1CCC(=O)N1 — EC50 (MRGPRX2; calcium signal, agonist): > 20000 nM
COc1cc(C(=O)N2CC[C@@H](O)[C@@H](N)C2)cc2nc(-c3cc4ccccc4n3CC3CC3)n(C)c12 — IC50 (Vasopressin V1a receptor (AVPR1A, Homo sapiens, UniProt P37288); calcium signal, antagonist, fluorescence): 25100 nM
C/C=C1\NC(=O)[C@H](C)NC(=O)[C@@H](NC(=O)[C@@H](Cc2ccc(O)cc2)NC(=O)[C@@H](NC(=O)/C(C)=C/C)C(C)C)[C@@H](C)OC(=O)[C@H](CC[S+](C)[O-])NC(=O)[C@@H](CCC(=O)O)NC1=O (stereo partly drawn) — IC50 (Chymotrypsin-like elastase family member 1 (CELA1, Sus scrofa, UniProt P00772); enzyme activity, inhibitor, absorbance): 7280 nM
Cc1cc2c(cc1Br)NC(=O)/C2=N/N=C1/C(=O)Nc2cc(Br)c(C)cc21 — IC50 (Glycogen synthase kinase-3 beta (GSK3B, Homo sapiens, UniProt P49841); enzyme activity, inhibitor): ~0.03 nM
CC(=O)C1=CC[C@H]2[C@@H]3CCC4=CC(=O)CC[C@]4(C)[C@H]3CC[C@]12C — Kd (CYP17A1; binding, absorbance): 540 nM
Nc1ncc(-c2nc(N3CCOCC3)nc(N3CCOCC3)n2)c(C(F)F)n1 — IC50 (Phosphatidylinositol 4,5-bisphosphate 3-kinase catalytic subunit alpha isoform (PIK3CA, Homo sapiens, UniProt P42336); ligand displacement, TR-FRET): 21.9 nM
C/C(=C\[N+](=O)[O-])c1ccccc1 — Kd (OYE1 (Saccharomyces pastorianus, UniProt Q02899); binding, absorbance): 170000 nM
C[C@@H](O)[C@@H]1NC(=O)[C@H](CCCCN)NC(=O)[C@H](Cc2c[nH]c3ccccc23)NC(=O)[C@H](Cc2ccccc2)NC(=O)[C@H](Cc2ccccc2)NC(=O)[C@H](CC(N)=O)NC(=O)[C@H](CCCCN)NC(=O)[C@@H](NC(=O)[C@@H]2CCCN2)CSSC[C@@H](C(=O)N[C@@H](CCCCN)C(=O)O)NC(=O)[C@H](CO)NC(=O)[C@H](CO)NC(=O)[C@H](Cc2ccccc2)NC1=O — EC50 (MRGPRX2; calcium signal, agonist): 79.4 nM
CC(=O)[C@H]1CC[C@H]2[C@@H]3CCC4=CC(=O)CC[C@]4(C)[C@H]3CC[C@]12C — Kd (CYP17A1; binding, absorbance): 740 nM
CC(C)C[C@H](NC(=O)[C@H](Cc1ccccc1)NC(=O)c1cnccn1)B(O)O — IC50 (Cathepsin G (CTSG, Homo sapiens, UniProt P08311); enzyme activity, inhibitor): 36000 nM
CCCc1cc(C)[nH]c(=O)c1CNC(=O)c1cc(-c2ccc(N3CCN(CCCCc4cn(CCN5C(=O)\C(=C/C=C/C=C6/N(CCC(=O)OCOC(C)=O)c7ccc(C(=O)OCOC(C)=O)cc7C6(C)C)C(=O)N(CC)C5=O)nn4)CC3)nc2)cc2c1cnn2C(C)C — IC50 (Histone-lysine N-methyltransferase EZH2 (EZH2, Homo sapiens, UniProt Q15910); enzyme activity, inhibitor, radiometric): 21 nM
CC(C)=CCc1c(O)cc2c(c1O)C(=O)C[C@@H](c1ccc(O)cc1)O2 — Ki (Cytochrome P450 1A1 (CYP1A1, Homo sapiens, UniProt P04798); enzyme activity, inhibitor, fluorescence; 15 min, pH 7.4): 590 nM
Cc1c(Cc2cccc(N(C)S(=O)(=O)CCCN3CCN(c4ccc(Nc5c(C(N)=O)cnc6ccc(-c7cnc8ccccc8c7)cc56)cc4C(F)(F)F)CC3)c2)c(=O)oc2cc(OC(=O)N(C)C)ccc12 — IC50 (Dual specificity mitogen-activated protein kinase kinase 1 (MAP2K1, Homo sapiens, UniProt Q02750); enzyme activity, inhibitor, mobility shift): 4970 nM
CC[C@H](C)[C@H](NC(=O)[C@@H]1CCCN1C(C)=O)C(=O)N[C@@H](CCC(=O)O)C(=O)N[C@H](C(=O)N[C@@H](CS)C(=O)N[C@@H](CCSC)C(=O)N[C@@H](Cc1ccc(O)cc1)C(=O)N[C@@H](CCCNC(=N)N)C(=O)N[C@@H](CCC(=O)O)C(=O)N1CCC[C@H]1C(N)=O)C(C)C — EC50 (MRGPRX2; calcium signal, agonist): > 20000 nM
